Results pooled from the literature.
Protocols differ between the studies behind these lines.
Target: Serine/threonine-protein kinase 35 (STK35, Homo sapiens, UniProt Q8TDR2)

For `CN(C(=O)c1ccccc1)c1cc(N(C)c2ccc3c(c2)CCc2ccc(C(=O)NCCN4CCOCC4)cc2C3=O)ccc1F`, the remaining binding was 100% (cell-free assay, competition with immobilised ligand; 1 µM).
`F[C@@H]1CCN(c2nccc(-c3cnn4ncccc34)n2)C1` gave a remaining binding of 100% (binding; 1 µM).
The remaining binding of `C=CC(=O)N1CCC(C(=O)NCC(=O)N2CCN(c3nc(-c4cnc(N)nc4C(F)F)nc(N4CCOCC4)n3)CC2)CC1` is reported as 93% (binding, competition with immobilised ligand; 1 µM).
The remaining binding of `O=C(Nc1c[nH]nc1C(=O)NC1CCNCC1)c1cc(F)cc(F)c1` is reported as 100% (binding, competition with immobilised ligand; 1 µM).
`COc1ccc2cc(OCC3(C(=O)O)CN(C(=O)c4ccc(F)cc4)C3)ccc2c1` gave a remaining binding of 100% (cell-free assay, competition with immobilised ligand; 1 µM).
`CN(CCCC(F)(F)F)c1nccc(-c2cnn3ncccc23)n1` has a remaining binding of 100% (binding; 1 µM).
`NS(=O)(=O)c1cc(NC(=O)C2(c3ccccc3Cl)CC2)ccc1Oc1cccc(Cl)c1` has a remaining binding of 94% (cell-free assay, competition with immobilised ligand; 1 µM).
The remaining binding of `C[C@H]1CCN(c2nccc(-c3cnn4ncccc34)n2)C1` is reported as 100% (binding; 1 µM).
With `Cc1nccc(COC(=O)N2C[C@@H]3[C@@H](CNC(=O)c4ccc5[nH]nnc5c4)[C@@H]3C2)n1` the remaining binding was 83% (cell-free assay, competition with immobilised ligand; 1 µM).
`CN(C)c1ncc(F)c(-c2cnn3ncccc23)n1` has a remaining binding of 100% (binding; 1 µM).
The remaining binding of `CC1=C(C#N)[C@@H](c2ccc3[nH]nc(C)c3c2)C(C#N)=C(c2ccc(Cl)cc2)N1` is reported as 100% (cell-free assay, competition with immobilised ligand; 1 µM).
`O=C(NCCCN1CCOCC1)c1ccc(Nc2ncc(Cl)c(-c3ccc(Cl)s3)n2)cc1` gave a remaining binding of 100% (binding, competition with immobilised ligand; 1 µM).
With `CN(C)C(=O)Cn1cc(-c2nc(C3(c4ccc(-c5cnc(N)nc5)cc4)CC3)no2)cn1` the remaining binding was 94% (cell-free assay, competition with immobilised ligand; 1 µM).
`COc1ncc2cc3ccccc3nc2c1C#N` has a remaining binding of 98% (cell-free assay, competition with immobilised ligand; 5 µM).
For `COc1cnc(Nc2cccc(S(N)(=O)=O)c2)nc1N1CCN(c2ccccc2)C(=O)C1`, the remaining binding was 100% (binding, competition with immobilised ligand; 1 µM).
`CCOC(=O)c1cc2cc(-c3cc(C(=O)NCc4ccc(C(=O)O)cc4)nn3C)ccc2[nH]1` gave a remaining binding of 94% (cell-free assay, competition with immobilised ligand; 0.1 µM).
`Cc1cnn2ncc(-c3ccnc(N(C)C)n3)c2c1` has a remaining binding of 100% (binding; 1 µM).
The remaining binding of `CNC(=O)[C@@H]1CC[C@@H](n2c(-c3ccc4cnccc4c3)nc3ccc(C(=O)NCc4cccc(C(N)=O)c4)cc32)C1` is reported as 98% (binding, competition with immobilised ligand; 1 µM).
With `N[C@@H]1CCN(c2nccc(-c3cnn4ncccc34)n2)C1` the remaining binding was 100% (binding; 1 µM).
The remaining binding of `O=C(c1ccc(Nc2nccc(-c3cc4ccccc4s3)n2)cc1)N1CCC(N2CCCC2)CC1` is reported as 100% (binding, competition with immobilised ligand; 1 µM).
For `CN(C)c1nccc(-c2cnc3ncccn23)n1`, the remaining binding was 100% (binding; 1 µM).
For `O=C(c1ccc(Nc2ncc(Cl)c(-c3cc4ccccc4s3)n2)cc1)N1CCC(N2CCCC2)CC1`, the remaining binding was 67% (binding, competition with immobilised ligand; 1 µM).
